From ChEMBL document CHEMBL1123470, “N-substituent modulation of opiate agonist/antagonist activity in resolved 3-methyl-3-(m-hydroxyphenyl)piperidines” (J Med Chem, 1986)
Structures can show the parent of a compound that is named as a salt. Calls of active or inactive are those of the source. No cut-off for these calls is given here.

Assays:
Mus musculus [1] = test: Compound was tested for analgesic activity in mouse using mouse writhing test after sc administration of compound; type: functional
Mus musculus [2] = test: Analgesic antagonistic activity in mice using morphine(56.07 umol/kg) induced Straub-tail test after sc administration; No antagonist activity up to 846 umol/ kg; type: functional, organism-based
Summary of the method: (§1)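 Mice got the test substance, N-allylnormorphine reference, or diluent sc, then immediately 56.07 µmol/kg morphine sulfate sc. The number of mice showing a Straub-tail reaction (tail raised above 45°) was recorded 15–25 min after treatment.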

Mus musculus [3] = test: Analgesic antagonistic activity in mice using morphine(56.07 umol/kg) induced Straub-tail test after sc administration; type: functional; summary of the method: as §1
Mus musculus [4] = test: Compound was tested for analgesic activity in mouse using mouse writhing test following subcutaneous administration; type: functional
Mus musculus [5] = test: Compound was tested for narcotic antagonist potency using tail flick test in mouse following subcutaneous administration; type: functional; conditions: sc
Mus musculus [6] = test: Compound was tested for narcotic antagonist potency using tail flick test in mouse after sc administration of compound; type: functional
[7] = target: T1, Delta-type opioid receptor (Rattus norvegicus, UniProt P33533); test: Opioid receptor affinity against the Opioid receptor delta 1 by using the curve-fitting program LIGAND
T1 sequence (P33533 whole entry): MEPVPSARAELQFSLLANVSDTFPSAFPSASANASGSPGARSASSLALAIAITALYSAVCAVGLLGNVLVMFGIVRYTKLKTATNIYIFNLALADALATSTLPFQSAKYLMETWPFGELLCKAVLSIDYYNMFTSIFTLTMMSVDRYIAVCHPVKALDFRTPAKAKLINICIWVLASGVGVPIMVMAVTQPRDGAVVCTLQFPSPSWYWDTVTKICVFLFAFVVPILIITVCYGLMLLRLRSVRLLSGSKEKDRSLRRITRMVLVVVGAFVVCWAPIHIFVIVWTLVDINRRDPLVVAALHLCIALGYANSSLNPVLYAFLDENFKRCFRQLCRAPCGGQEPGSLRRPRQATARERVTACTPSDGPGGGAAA

Mu-type opioid receptor [8] = target: T2, Mu-type opioid receptor (Rattus norvegicus, UniProt P33535); test: Mu2 opioid receptor affinity against the receptor site model site 2 (mu2) by using the curve-fitting program LIGAND
T2 sequence (P33535 whole entry): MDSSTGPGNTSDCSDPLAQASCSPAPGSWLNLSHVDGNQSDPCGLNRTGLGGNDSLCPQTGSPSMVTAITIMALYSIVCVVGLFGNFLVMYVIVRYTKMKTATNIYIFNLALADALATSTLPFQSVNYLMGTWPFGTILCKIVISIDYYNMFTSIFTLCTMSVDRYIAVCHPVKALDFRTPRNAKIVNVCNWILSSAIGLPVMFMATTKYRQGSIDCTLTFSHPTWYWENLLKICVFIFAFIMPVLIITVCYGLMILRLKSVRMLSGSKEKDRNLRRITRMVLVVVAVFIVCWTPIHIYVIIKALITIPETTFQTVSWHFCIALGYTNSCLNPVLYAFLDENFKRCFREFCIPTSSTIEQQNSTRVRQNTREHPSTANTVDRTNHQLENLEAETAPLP

Mu-type opioid receptor [9] = target: T2, Mu-type opioid receptor; test: (§2) Opioid receptor mu 1 affinity against the receptor site model site 1 (mu1) by using the curve-fitting program LIGAND
Opioid receptor = Opioid receptor (Rattus norvegicus, UniProt P33533+P34975+P33535); test: Opioid receptor affinity against the receptor site model site 5 by using the curve-fitting program LIGAND; type: protein assay
[10] = target: Kappa-type opioid receptor (Rattus norvegicus, UniProt P34975); test: Opioid receptor affinity against Opioid receptor kappa 1 by using the curve-fitting program LIGAND
Sequence of Kappa-type opioid receptor (P34975 whole entry): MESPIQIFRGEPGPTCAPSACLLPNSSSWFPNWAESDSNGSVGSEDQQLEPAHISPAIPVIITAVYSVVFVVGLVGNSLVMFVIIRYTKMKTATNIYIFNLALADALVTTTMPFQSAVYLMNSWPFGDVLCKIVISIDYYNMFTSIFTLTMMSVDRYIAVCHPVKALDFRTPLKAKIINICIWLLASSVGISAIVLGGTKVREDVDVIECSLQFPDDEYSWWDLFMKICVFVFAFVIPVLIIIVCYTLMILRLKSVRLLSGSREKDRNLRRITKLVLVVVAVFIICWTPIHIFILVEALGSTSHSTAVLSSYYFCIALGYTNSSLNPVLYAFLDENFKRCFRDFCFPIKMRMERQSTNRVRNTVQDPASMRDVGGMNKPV

Mus musculus [11] = test: Compound was tested for analgesic potency using writhing test in mouse after sc administration of compound; type: functional
Mus musculus [12] = test: Compound was tested for narcotic antagonist potency using tail flick test in mouse after sc administration of compound; no significant antagonist activity up to dose of 240-300 umol/kg.; type: functional, organism-based
Mu-type opioid receptor [13] = target: T2, Mu-type opioid receptor; test: as §2; remark: listed apart in the source
Summary of the method: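 Rat whole-brain homogenate, preincubated 37 °C 1 h, resuspended in Tris pH 7.7 (with 100 mM NaCl when appropriate) at 6.7 mg tissue/mL. […] Triplicate tubes, 25 °C 45 min, then filtration. Self- and cross-competition data were fitted together by multisite LIGAND analysis for site affinities. Values are averages of at least two experiments.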

Mus musculus [14] = test: Compound was tested for narcotic antagonist potency using tail flick test in mouse after sc administration of compound; No significant antagonist activity up to dose of 240-300 umol/kg.; type: functional, organism-based
[15] = target: T1, Delta-type opioid receptor; test: Affinity against the Opioid receptor delta 1
[16] = Mus musculus, sc, read-out: ED50

CCOC(=O)C1(c2ccccc2)CCN(C)CC1 [MEPERIDINE HYDROCHLORIDE]
ED50 (Mus musculus [1]): 20.2 µmol/kg | AD50 (Mus musculus [2]): inactive

CC1(c2cccc(O)c2)CCCN(CCc2ccccc2)C1 (racemic)
AD50 (Mus musculus [3]): 33.94 µM/kg | ED50 (Mus musculus [1]): 14.1 µmol/kg

C=CCN1CC[C@]23c4c5ccc(O)c4O[C@H]2[C@@H](O)C=C[C@H]3[C@H]1C5 [NALORPHINE]
ED50 (Mus musculus [4]): 1.4 µM/kg | ED50 (Mus musculus [5]): 2.04 µmol/kg

CC1(c2cccc(O)c2)CCCN(CCc2ccccc2)C1 (stereo in doubt; (+)-7d)
ED50 (Mus musculus [6]): 13.1 µmol/kg | Kd [7]: 0.588 µM | Kd (Mu-type opioid receptor [8]): 0.0062 µM | Kd (Mu-type opioid receptor [9]): 0.005 µM | Kd (Opioid receptor): 26.3 µM | Kd [10]: 0.179 µM | ED50 (Mus musculus [11]; [16]): 11.5 µmol/kg

C=CCN1CCCC(C)(c2cccc(O)c2)C1 (single isomer, unassigned; (-)) [listing 1 of 2 here]
Kd [7]: 4 µM | Kd (Mu-type opioid receptor [8]): 0.11 µM | Kd (Mu-type opioid receptor [9]): 0.024 µM | Kd (Opioid receptor): 1.72 µM | Kd [10]: 0.37 µM | ED50 (Mus musculus [11]): 14.34 µM/kg

CC1(c2cccc(O)c2)CCCN(CC2CC2)C1 (single isomer, unassigned; (-)) [listing 1 of 2 here]
ED50 (Mus musculus [11]; [16]): 12.2 µmol/kg

C=CCN1CCCC(C)(c2cccc(O)c2)C1 (single isomer, unassigned; (-)) [listing 2 of 2 here]
ED50 (Mus musculus [12]): inactive

CC1(c2cccc(O)c2)CCCN(CC2CC2)C1 (single isomer, unassigned; (+))
ED50 (Mus musculus [6]): 139 µmol/kg

CN1CCCC(C)(c2cccc(O)c2)C1 (stereo in doubt; (-)-7a) [listing 1 of 2 here]
Kd [7]: 30 µM | Kd (Mu-type opioid receptor [8]): 1.17 µM | Kd (Opioid receptor): 8.33 µM | Kd [10]: 0.625 µM | Kd (Mu-type opioid receptor [13]): 0.114 µM | ED50 (Mus musculus [11]; [16]): 25.7 µmol/kg

C=CCN1CC[C@]23c4c5ccc(O)c4O[C@H]2[C@@H](O)C=C[C@H]3[C@H]1C5.Cl [NALORPHINE HYDROCHLORIDE]
AD50 (Mus musculus [3]): 0.71 µM/kg | ED50 (Mus musculus [4]; [16]): 1.4 µmol/kg

C=CCN1CCCC(C)(c2cccc(O)c2)C1 (single isomer, unassigned; (+))
ED50 (Mus musculus [6]): 112 µmol/kg | Kd [7]: 4 µM | Kd (Mu-type opioid receptor [8]): 0.37 µM | Kd (Opioid receptor): 3.7 µM | Kd [10]: 0.137 µM | Kd (Mu-type opioid receptor [13]): 0.1 µM | ED50 (Mus musculus [11]): 160.94 µM/kg

CN1CCCC(C)(c2cccc(O)c2)C1 (stereo in doubt; (+)-7a)
ED50 (Mus musculus [6]): 101 µmol/kg | Kd [7]: 15.9 µM | Kd (Mu-type opioid receptor [8]): 1 µM | Kd (Mu-type opioid receptor [9]): 0.132 µM | Kd (Opioid receptor): 19.2 µM | Kd [10]: 0.714 µM | ED50 (Mus musculus [11]): 41.36 µM/kg

CC1(c2cccc(O)c2)CCCN(CCc2ccccc2)C1 (single isomer, unassigned; (-)) [listing 1 of 2 here]
ED50 (Mus musculus [12]): inactive

CN1CC[C@]23c4c5ccc(O)c4O[C@H]2[C@@H](O)C=C[C@H]3[C@H]1C5
ED50 (Mus musculus [4]; [16]): 0.81 µmol/kg

Br.CN1CCCC(C)(c2cccc(O)c2)C1 (racemic)
AD50 (Mus musculus [3]): 18.17 µM/kg | ED50 (Mus musculus [1]): 26.9 µmol/kg

CC1(c2cccc(O)c2)CCCN(CC2CC2)C1 (single isomer, unassigned; (-)) [listing 2 of 2 here]
ED50 (Mus musculus [12]): inactive

CN1CCCC(C)(c2cccc(O)c2)C1 (stereo in doubt; (-)-7a) [listing 2 of 2 here]
ED50 (Mus musculus [14]): inactive

C=CCN1CCCC(C)(c2cccc(O)c2)C1 (racemic)
AD50 (Mus musculus [3]): 38.83 µM/kg | ED50 (Mus musculus [1]): 418 µmol/kg

CC1(c2cccc(O)c2)CCCN(CCc2ccccc2)C1 (single isomer, unassigned; (-)) [listing 2 of 2 here]
Kd [7]: 2.17 µM | Kd (Mu-type opioid receptor [8]): 0.13 µM | Kd (Mu-type opioid receptor [9]): 0.013 µM | Kd (Opioid receptor): 1.39 µM | Kd [10]: 0.625 µM | ED50 (Mus musculus [11]): 18.38 µM/kg

CC1(c2cccc(O)c2)CCCN(CC2CC2)C1 (racemic)
AD50 (Mus musculus [3]): 7.5 µM/kg | ED50 (Mus musculus [1]): 83.5 µmol/kg

CCC1C2C(=O)c3ccc(O)cc3C1(C)CCN2CC1CC1 (stereo unspecified)
Kd [15]: 0.014 µM
